Where a SMILES comes first, the peptide text is derived from it. The star is where a group is joined. X1 = C[C@H](Cn1cnc2c(N)ncnc21)OCP(=O)(O)OCCS*; Palmitoyl = CCCCCCCCCCCCCCCC(=O)*

Here are results for three molecules from publication PMC9894536 (Biomaterials science, 2023).

In one data set the test system is HBV. In words: Anti-HBV efficacy, HBV DNA in supernatant of HepAD38 cells by qPCR. The class given is cell-based. Conditions: Hepatitis B virus, HePAD38, 96 h, read-out: IC50, HBV production.
Data set [1] is classed as physicochemical. Particulars: addition of PBS (final 1x PBS) to 5 mM solution; 10 ul 10x PBS to 100 ul. An outline of the steps: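 Aqueous prodrug solutions, brought to pH 7.4 after purification, were gelled by adding 10× PBS at a 10:1 solution-to-buffer ratio to reach 1× PBS. Gel formation and the critical gelation concentration were judged by a simple vial-inversion test across prodrug concentrations.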

Data set [2] in a line: Nanobelt width by negatively stained transmission electron microscopy. Particulars: TEM, 1 mM concentration, mean ± SD, n = 35. The format is physicochemical. Summed up:
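Samples were pH 7.4 aqueous solutions (1 mM shown), negatively stained and imaged by TEM. Nanobelt widths were measured from the images and reported as mean ± SD over 35 measurements.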

A short description of data set [3]: Critical micellization concentration by Nile red encapsulation assay. The class given is physicochemical. Conditions: fluorescence ratio 635 nm vs 660 nm, aqueous, n = 3. An outline of the steps: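 Critical micellization concentration was read on a fluorometer as the concentration where the ratio of fluorescence at 635 nm (encapsulated Nile red) to 660 nm (free Nile red) shifted. Measurements were made in aqueous prodrug solutions, and data are mean ± SD of 3.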

A short description of data set [4]: Instantaneous gelation on injection into PBS. The format is physicochemical. Particulars: 10 mM solution assembled with 10 mM Nile red, injected into 10x PBS.
The nature of data set [5]: In vitro gel release of TFV-PA from hydrogel depots. The class given is physicochemical. An outline of the steps: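 Hydrogels were made from 5 and 10 mM prodrug solutions and aged at 37 °C under a fixed volume of PBS release medium. Supernatant was collected and replaced at set time points up to day 30 and analysed by analytical RP-HPLC. Release is given as nanomoles and as percent of conjugate in the original gel, mean ± SD, n = 3.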

The nature of data set [6]: Free TFV release / prodrug stability with or without dithiothreitol. The class given is physicochemical. Particulars: 100 μM in 1x PBS, 10 mM DTT, 37 °C; for TFV released by 24 hours with DTT: RP-HPLC and ESI MS.

By IC50 is commonly meant the point on the concentration scale where inhibition reaches its midpoint. With `C[C@H](Cn1cnc2c(N)ncnc21)OCP(=O)(O)O` [TFV, tenofovir], the half-inhibitory concentration (IC50) in the data set on HBV is 1100 nM.

`CCCCCCCCCCCCCCCC(=O)N[C@H](C(=O)N[C@H](C(=O)N[C@@H](CSSCCOP(=O)(O)CO[C@H](C)Cn1cnc2c(N)ncnc21)C(=O)N[C@@H](CCC(=O)O)C(=O)O)C(C)C)C(C)C` [TFV-PA2] (Palmitoyl-VVC(X1)E-OH; C-terminus assumed): in data set [1], the “gel formation of 5 mM solution” value was “weak gel formation”. Moreover, in data set [2], the nanobelt width is reported as 11.8 ± 1.3 nm. The “critical micellization concentration (CMC)” value in data set [3] is 51 µM. In addition, the gelation upon injection result in data set [4] is “formed gels instantly upon injection”. In addition, the “average concentration in the release supernatant, 5 mM gels” value in data set [5] (5 mM hydrogel, 37 °C, PBS release medium, RP-HPLC) was determined as 361 ± 91 µM. The “percent release on day 14, 5 mM gel” value in data set [5] (5 mM hydrogel, 37 °C, PBS release medium, RP-HPLC, day 14, n = 3) is listed as 56%. The “prodrug released on day 14, 5 mM gel” value in data set [5] (5 mM hydrogel, 37 °C, PBS release medium, day 14, mean ± SD) was 126 ± 7 nmol. Further, the “average concentration in the release supernatant, 10 mM gels” value in data set [5] (10 mM hydrogel, 37 °C, PBS release medium, RP-HPLC) was 619 ± 268 µM. Further, the “percent release on day 14, 10 mM gel” value in data set [5] (10 mM hydrogel, 37 °C, PBS release medium, RP-HPLC, day 14, n = 3) is recorded as 48%. For the same molecule, in data set [5] (10 mM hydrogel, 37 °C, PBS release medium, day 14, mean ± SD), the “prodrug released on day 14, 10 mM gel” value turned out to be 217 ± 12 nmol. Further, in data set [5] (hydrogels aged at 37 °C with PBS release medium, RP-HPLC, day 14), the “initial prodrugs released from hydrogel by day 14” value is listed as “about 50%”. The “TFV released after 1 hour with DTT” value in data set [6] (1 hour, RP-HPLC, n = 3) is reported as “more than 90%”. The “TFV released by 24 hours with DTT” value in data set [6] is reported as “all TFV released”.

Take `CCCCCCCCCCCCCCCC(=O)N[C@H](C(=O)N[C@H](C(=O)N[C@H](C(=O)N[C@@H](CSSCCOP(=O)(O)CO[C@H](C)Cn1cnc2c(N)ncnc21)C(=O)N[C@@H](CCC(=O)O)C(=O)O)C(C)C)C(C)C)C(C)C` [TFV-PA3] (Palmitoyl-VVVC(X1)E-OH; C-terminus assumed): the “gel formation of 5 mM solution” value in data set [1] was “robust gel formation”. In data set [2], this molecule registered a nanobelt width of 18.9 ± 3.0 nm. Further, in data set [3], the “critical micellization concentration (CMC)” value came out at 8 µM. The gelation upon injection result in data set [4] was “formed gels instantly upon injection”. In addition, in data set [5] (5 mM hydrogel, 37 °C, PBS release medium, RP-HPLC, day 30, mean ± SD, n = 3), the “percent released on day 30, 5 mM hydrogels” value came out at 16.3 ± 1.3%. Moreover, the “prodrug released on day 30, 5 mM hydrogels” value in data set [5] (5 mM hydrogel, 37 °C, PBS release medium, day 30, mean ± SD) is 36.7 ± 3.0 nmol. For the same molecule, the “percent released on day 30, 10 mM hydrogels” value in data set [5] (10 mM hydrogel, 37 °C, PBS release medium, RP-HPLC, day 30, mean ± SD, n = 3) is on record as 6.1 ± 0.5%. Besides, in data set [5] (10 mM hydrogel, 37 °C, PBS release medium, day 8 onwards), the “average concentration of release supernatant from day 8 onwards, 10 mM gels” value turned out to be 13.3 ± 4.2 µM. The “prodrug released on day 30, 10 mM hydrogels” value in data set [5] (10 mM hydrogel, 37 °C, PBS release medium, day 30, mean ± SD) was 27.3 ± 2.2 nmol. Further, the “initial prodrugs retained in hydrogel on day 30” value in data set [5] (hydrogels aged at 37 °C with PBS release medium, RP-HPLC, day 30) is “more than 80%”. Further, the “TFV released after 4 hours with DTT” value in data set [6] (4 hours, RP-HPLC, n = 3) is “more than 70%”. For the same molecule, in data set [6], the “TFV released by 24 hours with DTT” value was “all TFV released”.
